# Source: PubChem
# This is a sample that favours compounds with a hit; in the whole collection about 2.6% have one here.
# Env fusion inh = blocks HIV Env-driven cell-cell fusion | HeLa-JRFL Env/CEM21 cell fusion, luciferase | hit rate 1.1% among 360,000 | inhibition, % at 12.3 µM | AID 651610;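 active means mean replicate inhibition score of at least 50 and every replicate individually at or above 50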;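 further: 0% = plate neutral controls and 100% = maraviroc near 300 nM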
# rRNA inh HTS = inhibitors of bacterial rRNA selective over humanized ribosomes; E. coli WT GFP vs humanized-ribosome RFP mutants, fluorescence, 24 h; hits give low values; DMSO median 0, no signal -100; GFP signal change (wild-type ribosome), % (concentration not given with the values); hit rate 1.6% among 350,000; AID 720706;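 active means significant combined selectivity score with lowered wild-type GFP, culture density cut under 30%, mutant RFP and density less affected; inactive means any of these conditions unmet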
# FN deposition inh = fibronectin deposition inhibition; AH1F fibroblasts, Alexa488-fibronectin deposition fluorescence, overnight; hit rate 0.086% among 350,000; AID 743247; inhibition, % at 12.6 µM;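 active means mean inhibition across replicates of 30% or more, regardless of how many single replicates reach that level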;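 further: positive control wells lacked labelled fibronectin entirely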
#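 Schedule: 1 h cell adhesion before compound, then overnight fibronectin incubation; test system: AH1F fibroblast monolayer depositing Alexa488-labelled fibronectin into matrix; quantity: 10000 AH1F cells per well; probe or stimulus: fluorescent fibronectin at 24 nM final; signal: fluorescence, ex 485 nm, em 525 nm; evaluation: percent inhibition as loss of matrix-bound fibronectin fluorescence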
# Vif inh = HIV Vif inhibition; inhibition, % at 7.49 µM; HEK293T cells, Vif self-association by quenched fluorescence, imaging, 24 h; AID 602346; hit rate 0.35% among 340,000; in the data active means inhibition above about 50%, passing the limit was not always enough
# miR-122 sensor = blocks miR-122 activity in Huh7 sensor cells | activation (reporter increase), % at 12.5 µM | Huh7 miR-122 Renilla luciferase sensor, 48 h; neutral wells = 0, positive control = 100 | hit rate 0.3% among 340,000;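 active means mean replicate activation score at least 90 and every replicate individually at or above 90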;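 further: higher luciferase means less miR-122 activity so hits act as miR-122 inhibitors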
# S100A4 MyoIIA = S100A4-myosin IIA interaction inhibition; P26447; S100A4/TAMRA-MyoIIA peptide fluorescence polarization; inhibition, % at 10.7 µM; hit rate 0.14% among 360,000; AID 652163;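 active means mean inhibition of at least 70% across replicates, with every replicate also reaching that level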
# Target sequence (P26447 whole entry, looked up): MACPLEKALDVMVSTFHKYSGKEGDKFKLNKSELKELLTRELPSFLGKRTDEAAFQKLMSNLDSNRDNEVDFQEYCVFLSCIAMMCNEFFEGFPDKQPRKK
#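 Compound dosing: one dose per compound; test system: human S100A4 monomer with TAMRA-labelled myosin IIA peptide; probe or stimulus: TAMRA-labelled myosin IIA heavy-chain peptide probe, 5 nM; medium: HEPES buffer with Ca2+, pH 7.2; schedule: 5 min incubation before reading; benchmarks: neutral control DMSO, positive control TFP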
# Starred values were filed as active, the others as inactive; nt = no result shown; [ ] = remark or other dose.
SMILES,Env fusion inh,rRNA inh HTS,FN deposition inh,Vif inh,miR-122 sensor,S100A4 MyoIIA
CC(C(=O)NC1C=CS(=O)(=O)C1)N1C(=O)/C(=C\c2ccccc2)SC1=S (stereo unspecified),5.2,-16.3*,-0.4,-23.5,-5.2,-2.4
S=C(NCCCn1ccnc1)Nc1ccc(Cl)cc1Cl,5.2,-22.6*,-8.6,2.5,nt,-0.8
NC(=O)Cc1ccc(C(=O)c2ccc(Cl)cc2)s1,2.4,-24.2*,-0.8,-1.5,-5.2,-0.2
COc1ccc(/C=C/c2c(-c3ccc(OC)cc3)oc3ccccc23)cc1,55.6*,2.5,-4.2,-3.6,2.6,3.8
CC(=O)Nc1ccc2c(c1)C(N1CC3CCC(CC3)C1)c1ccccc1-2 (stereo unspecified),67.1*,-2.8,13.9,-24.3,0.9,-5.9
CC(C)NC(=O)N1CCCN(c2nc3ccc(Cl)cc3s2)CC1,20.9,-24.4*,1.4,6.6,-2.9,0.6
O=C(NCC(c1ccco1)N1CCCCC1)c1ccc(NS(=O)(=O)c2ccc(F)cc2)cc1 (stereo unspecified),nt,-20.3*,-2.8,3.6,-1.7,-20.2
O=C(C1CCC1)N1CCCCN2[C@H](C1)[C@H](c1ccc(C#CC3CCCC3)cc1)[C@@H]2CO,nt,nt,nt,nt,-25.6[16.7 µM],0.1
COc1ccccc1-c1ccc(/C=N/O)o1,-7.6,-34.5*,-5.4,-2.6,-2.3,-1.5
O=C(/C=C/c1ccccc1)NC(NC(=S)Nc1cccc(Cl)c1)C(Cl)(Cl)Cl (stereo unspecified),63.3*,nt,nt,-18.5,6.0,nt
C[C@@H]1CN([C@H](C)CO)C(=O)c2cccc(NC(=O)C3CC3)c2O[C@H]1CN(C)S(=O)(=O)c1ccccc1,-12.8[16.7 µM],2.4,nt,nt,-6.6[16.7 µM],-9.9
Cc1onc(-c2ccccc2)c1CNS(=O)(=O)c1ccccc1,15.3,-28.0,0.4,-4.9,nt,0.7
CCN1CC=C2C(C#N)=C(N)C(C#N)(C#N)C(CCc3ccccc3)C2C1 (stereo unspecified),5.9,nt,12.5,79.3*,25.3,nt
CN(C)CCN(Cc1ccco1)C(=O)c1cc2c(Cl)nc3ccccc3c2s1,-48.5,-33.4*,0.8,-0.5,nt,2.4
O=C(Cn1cc(C(=O)C(F)(F)F)c2ccccc21)Nc1ccccc1F,-2.3,9.3,2.0,6.5,6.7,-8.4
COc1ccc(CCNC(=O)[C@@H](NC(=O)N2CCn3c2nc2ccccc23)C(C)C)cc1OC,5.2,-8.7,2.2,-2.1,-1.1,-3.2
C[C@H]1CN([C@@H](C)CO)C(=O)c2ccccc2-c2ccccc2CO[C@@H]1CN(C)C(=O)Oc1ccccc1,nt,1.8,-3.5,nt,nt,7.6
Cc1ccc(Nc2nc(Cl)nc3ncn(C)c23)c(C)c1,-11.5,-36.0*,3.7,4.6,-7.4,-8.9
N#C/C(=C/c1ccc(Br)s1)C(=O)NCCc1c[nH]c2ccccc12,3.0,nt,2.5,-3.0,nt,-1.9
COc1ccc(NC(=O)Nc2ccc3c(c2)C(=O)N([C@H](C)CO)C[C@@H](C)[C@H](CN(C)Cc2ccc(Oc4ccccc4)cc2)O3)cc1,7.2[16.7 µM],6.0,nt,nt,6.2[16.7 µM],-6.3
C[C@H]1CN([C@@H](C)CO)C(=O)c2cc(C3=CCCC3)cnc2O[C@@H]1CN(C)C(=O)Cc1ccncc1,9.9[16.7 µM],0.0,3.6,nt,-14.1[16.7 µM],-12.6
Cc1cc(C(=O)OCC(=O)NCCc2ccc(S(N)(=O)=O)cc2)c2ccccc2n1,-1.6,3.5,-0.3,-4.2,nt,-7.2
O=C(O)C[C@@H]1CC[C@H](NC(=O)c2ccncc2)[C@@H](CO)O1,-0.9[16.7 µM],3.7,10.9,nt,1.5[16.7 µM],1.5
COc1cc(CC(=O)NCC2COc3ccccc3O2)cc(OC)c1OC (stereo unspecified),-3.6,9.8,-18.2,-3.6,2.0,1.4
COc1ccc(N2CCN(Cc3nc(Cc4cccc(F)c4)no3)C(C)C2)cc1 (stereo unspecified),6.0,-23.0*,0.6,-5.0,-4.6,-3.7
COc1cc(NC(=O)COC(=O)/C=C/c2ccc(O)c(OC)c2)cc(OC)c1,14.7,-28.9*,-0.7,25.8,nt,2.3
